Measured values reported in ChEMBL document CHEMBL6092204, “Synthesis of pyridyl pyrimidine hedgehog signaling pathway inhibitors and their antitumor activity in human pancreatic cancer” (Eur J Med Chem, 2024).

How the values were obtained:
BXPC-3 [1] = experiment: Inhibition of Hh signaling pathway in human BXPC-3 cells assessed as reduction in Ptch1 mRNA level incubated for 48 hrs by qRT-PCR analysis; type: cell-based
Summary of the method: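 Total RNA was extracted by column kit after 48 h treatment and checked spectrophotometrically. Gli1 and Ptch1 transcripts were quantified by real-time RT-qPCR with GAPDH as internal control. Results are fold change relative to the untreated group; three separate experiments.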

PANC-1 [2] = experiment: Inhibition of cell migration in human PANC-1 cells incubated for 48 hrs by crystal violet staining based transwell assay; type: functional; conditions: dose 2.5-10 µM
Summary of the method: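 Cells at 1.5×10^5 cells/mL in serum-free medium containing drug were added to the upper Transwell chamber (200 μL), with medium containing 10% FBS below. After 48 h, non-migrated cells were swabbed off. Inserts were fixed in 4% paraformaldehyde for 15-20 min and stained with 0.5% crystal violet. Cells were counted in four random fields at 100×; n = 3.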

PANC-1 [3] = experiment: Inhibition of cell migration in human PANC-1 cells incubated for 24 hrs by wound healing assay; type: functional, cell-based; conditions: dose 2.5-10 µM
Summary of the method: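 Monolayers at 80-90% confluence were scratched with a cross and washed three times with PBS. Eight fields were imaged at 0 h. Cells were then incubated with compound in medium containing 2% FBS, and the same fields were re-imaged at 24 h (100×). Closure % = (area 0 h − area 24 h)/area 0 h × 100; n = 3.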

PANC-1 [4] = experiment: Induction of apoptosis in human PANC-1 cells assessed as viable cells at 2.5 uM incubated for 48 hrs by Annexin V-FITC/PI staining based flow cytometry (reference value: 93.2 %); type: functional; conditions: read-out: Activity
PANC-1 [5] = experiment: Induction of apoptosis in human PANC-1 cells assessed as necrotic cells at 2.5 uM incubated for 48 hrs by Annexin V-FITC/PI staining based flow cytometry (reference value: 2.24 %); type: functional
PANC-1 [6] = experiment: Induction of apoptosis in human PANC-1 cells assessed as early apoptotic cells at 5 uM incubated for 48 hrs by Annexin V-FITC/PI staining based flow cytometry (reference value: 1.88 %); type: functional
BXPC-3 [7] = experiment: Induction of apoptosis in human BXPC-3 cells assessed as early apoptotic cells at 2.5 uM incubated for 48 hrs by Annexin V-FITC/PI staining based flow cytometry (reference value: 1.11 %); type: functional
BXPC-3 [8] = experiment: Induction of apoptosis in human BXPC-3 cells assessed as early apoptotic cells at 10 uM incubated for 48 hrs by Annexin V-FITC/PI staining based flow cytometry (reference value: 1.11 %); type: functional
PANC-1 [9] = experiment: Induction of cell cycle arrest in human PANC-1 cells assessed as accumulation at G2 phase at 2.5 uM incubated for 48 hrs by PI/RNase staining based flow cytometry (reference value: 5.83 %); type: functional
BXPC-3 [10] = experiment: Induction of cell cycle arrest in human BXPC-3 cells assessed as accumulation at S phase at 10 uM incubated for 48 hrs by PI/RNase staining based flow cytometry (reference value: 8.18 %); type: functional
BxPC-3 [11] = experiment: Antitumor activity aginst human BxPC-3 cells xenografted in BALB/c nude mouse assessed as decrease in tumor volume at 5 mg/kg, ip qd for 21 days relative to control; design: scale not given: the % may be the effect or the level left; conditions: time 21 day
[12] = Toxicity in BALB/c nude mouse xenografted with human BxPC-3 cells assessed as tissue fibrosis in kidneys at 5 to 15 mg/kg, ip qd for 21 days by H and E staining based analysis; conditions: in vivo, 504 h

SMILES: CN(C)Cc1ccc(NC(=O)c2ccc(Nc3nccc(-c4cccnc4)n3)cc2)cc1
- inhibition (BXPC-3 [1]): Dose-dependent-effect
- inhibition (PANC-1 [2]): Dose-dependent-effect
- inhibition (PANC-1 [3]): Dose-dependent-effect
- viability at 2.5 µM (PANC-1 [4]): 90.7%
- Activity (PANC-1 [5]): 2.19%
- Activity (PANC-1 [6]): 3.29%
- Activity (BXPC-3 [7]): 2.11%
- Activity (BXPC-3 [8]): 1.86%
- Activity (PANC-1 [9]): 7.2%
- Activity (BXPC-3 [10]): 3.11%
- Activity (BxPC-3 [11]): 73%
- Activity [12]: Non-toxic
